Five molecules from ChEMBL document CHEMBL1122522, “Conformationally restricted retinoids” (1984) can be followed below.

Assay [1] concerns Cricetinae gen. sp. The assay is described as follows: Activity of compound the was expressed as ratio of active hamster tracheal organ cultures(TOC) to the total cultures at 10e-8 M concentration; 8/8. The class given is functional, Cricetulus griseus, Trachea. The essentials: (§1)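 Tracheal organ cultures came from vitamin A-deficient hamsters. Each culture was scored for reversal of keratinization and reported as active cultures out of total cultures at each retinoid concentration tested (10⁻⁸ to 10⁻¹² M). The protocol followed earlier published methods.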

Assay [2] has as its target T1, Ornithine decarboxylase (Mus musculus) (UniProt P00860).
T1 sequence (whole entry): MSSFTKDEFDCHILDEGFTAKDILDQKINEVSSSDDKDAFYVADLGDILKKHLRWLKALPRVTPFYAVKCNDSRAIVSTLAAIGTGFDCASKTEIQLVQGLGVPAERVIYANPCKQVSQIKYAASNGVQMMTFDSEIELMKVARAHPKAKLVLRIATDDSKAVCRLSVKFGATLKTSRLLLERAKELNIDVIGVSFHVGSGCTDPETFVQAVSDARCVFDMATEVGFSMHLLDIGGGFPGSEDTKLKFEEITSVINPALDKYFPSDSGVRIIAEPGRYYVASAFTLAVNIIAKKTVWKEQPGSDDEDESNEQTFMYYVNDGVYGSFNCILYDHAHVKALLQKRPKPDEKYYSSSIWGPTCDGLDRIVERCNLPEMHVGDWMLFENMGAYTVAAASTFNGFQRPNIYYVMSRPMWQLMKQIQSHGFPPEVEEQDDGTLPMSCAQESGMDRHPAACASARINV
The assay is described as follows: Inhibition of the induction of ornithine decarboxylase in mouse epidermis by the tumor promoter 12-O-tetradecanoylphorbol-13-acetate (ODC) at dose 1.7 nmol * p<0.02.

The subject of assay [3] is Cricetinae gen. sp. The assay is described as follows: Activity of compound the was expressed as ratio of active hamster tracheal organ cultures(TOC) to the total cultures at 10e-9 M concentration; 8/14. The class given is functional, Cricetulus griseus, Trachea. The essentials:
as §1

In assay [4] the test system is Cricetinae gen. sp. The assay is described as follows: Molarity required to effect reversal of keratinization in 50% of cultures. The class given is functional, Cricetulus griseus.
Assay [5] has as its system Cricetinae gen. sp. In words: Activity of compound the was expressed as ratio of active hamster tracheal organ cultures(TOC) to the total cultures at 10e-10 M concentration; 3/14. It counts as functional, Cricetulus griseus, Trachea. The gist of the method: as §1
In assay [6] the target is T1, Ornithine decarboxylase (Mus musculus). The assay is described as follows: Inhibition of the induction of ornithine decarboxylase in mouse epidermis by the tumor promoter 12-O-tetradecanoylphorbol-13-acetate (ODC) at dose 17 nmol * p<0.05.
The test system of assay [7] is Cricetinae gen. sp. In words: Activity of compound the was expressed as ratio of active hamster tracheal organ cultures(TOC) to the total cultures at 10e-9 M concentration; 1/6. It counts as functional, Cricetulus griseus, Trachea. The essentials:
as §1

For assay [8], the system named is Cricetinae gen. sp. The assay is described as follows: Activity of compound the was expressed as ratio of active hamster tracheal organ cultures(TOC) to the total cultures at 10e-10 M concentration; 2/7. It counts as functional, Cricetulus griseus, Trachea. The essentials: as §1
The target of assay [9] is T1, Ornithine decarboxylase (Mus musculus). In words: Inhibition of the induction of ornithine decarboxylase in mouse epidermis by the tumor promoter 12-O-tetradecanoylphorbol-13-acetate (ODC) at dose 1.7 nmol; Inhibition not significant.
For assay [10], the system named is Cricetinae gen. sp. The assay is described as follows: Molarity required to effect reversal of keratinization in 50% of the cultures. It counts as functional, Cricetulus griseus. The gist of the method: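 Tracheal organ cultures from vitamin A-deficient hamsters were scored for reversal of keratinization across a range of molar retinoid concentrations. The value is the concentration reversing keratinization in 50% of cultures, read from active/total culture counts.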

For assay [11], the target named is T1, Ornithine decarboxylase (Mus musculus). The assay is described as follows: Inhibition of the induction of ornithine decarboxylase in mouse epidermis by the tumor promoter 12-O-tetradecanoylphorbol-13-acetate (ODC) at dose 17 nmol; Inhibition not significant.
In assay [12] the test system is Cricetinae gen. sp. The assay is described as follows: Activity of compound the was expressed as ratio of active hamster tracheal organ cultures(TOC) to the total cultures at 10e-8 M concentration; 3/7. The class given is functional, Cricetulus griseus, Trachea. The essentials: as §1
Assay [13] concerns the target T1, Ornithine decarboxylase (Mus musculus). In words: Inhibition of the induction of ornithine decarboxylase in mouse epidermis by the tumor promoter 12-O-tetradecanoylphorbol-13-acetate (ODC) at dose 1.7 nmol * * inhibition not significant.
The subject of assay [14] is Cricetinae gen. sp. The assay is described as follows: Activity of compound the was expressed as ratio of active hamster tracheal organ cultures(TOC) to the total cultures at 10e-10 M concentration; 1/7. It counts as functional, Cricetulus griseus, Trachea. The essentials: as §1
Assay [15] deals with Cricetinae gen. sp. The assay is described as follows: Activity of compound the was expressed as ratio of active hamster tracheal organ cultures(TOC) to the total cultures at 10e-9 M concentration; 2/7. The class given is functional, Cricetulus griseus, Trachea. The gist of the method:
as §1

The target of assay [16] is T1, Ornithine decarboxylase (Mus musculus). In words: Inhibition of the induction of ornithine decarboxylase in mouse epidermis by the tumor promoter 12-O-tetradecanoylphorbol-13-acetate (ODC) at dose 17 nmol * * inhibition not significant.
In assay [17] the test system is Cricetinae gen. sp. In words: Activity of compound the was expressed as ratio of active hamster tracheal organ cultures(TOC) to the total cultures at 10e-10 M concentration; 6/13. The class given is functional, Cricetulus griseus, Trachea. The essentials: as §1
Assay [18] concerns Cricetinae gen. sp. In words: Activity of compound the was expressed as ratio of active hamster tracheal organ cultures(TOC) to the total cultures at 10e-9 M concentration; 11/12. The class given is functional, Cricetulus griseus, Trachea. The essentials:
as §1

Assay [19] concerns Cricetinae gen. sp. In words: Activity of compound the was expressed as ratio of active hamster tracheal organ cultures(TOC) to the total cultures at 10e-8 M concentration; 7/7. It counts as functional, Cricetulus griseus, Trachea. To be noted: at 0.01 µM.
For assay [20], the system named is Cricetinae gen. sp. In words: Activity of compound the was expressed as ratio of active hamster tracheal organ cultures(TOC) to the total cultures at 10e-11 M concentration; 1/5. It counts as functional, Cricetulus griseus, Trachea. The essentials: as §1
The nature of assay [21]: Mortality range in days at dose 300 umol/kg day; 14-15. It counts as functional, Mus musculus. The gist of the method: (§2)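 Adult female Swiss mice (20–25 g) had chow and water ad libitum. The retinoid was homogenized as a suspension in aqueous 8% Cremophor EL plus 10% propylene glycol. It was given ip as 10 weekday injections over 14 days. Controls received vehicle alone. Survivors were weighed on days 1, 5, 10 and 15, and dates of death were recorded. Survival was scored at days 8 and 15.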

Assay [22] can be described thus: Percent survivors at dose 30 umol/kg day. The class given is functional, Mus musculus. The essentials:
as §2

Assay [23] is filed under the species Mus musculus. The assay is described as follows: Percent decrease in average number of papillomas 17 at dose. It counts as functional. The gist of the method:
(§3)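 Female Charles River CD-1 mice, 8 weeks old, in random groups of 25–30, were shaved 2 days before initiation with 200 nmol DMBA in acetone on the back. From 2 weeks on, 8.5 nmol TPA was applied twice weekly for 20 weeks. Retinoid in 0.2 mL acetone, or acetone alone for controls, was given 1 h before each TPA dose. Papillomas were counted weekly, and mean papillomas per mouse were compared with controls at 20 weeks.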

The target in assay [24] is T1, Ornithine decarboxylase (Mus musculus). The assay is described as follows: Inhibition of the induction of ornithine decarboxylase in mouse epidermis by the tumor promoter 12-O-tetradecanoylphorbol-13-acetate (ODC)) at dose 17 nmol.
The nature of assay [25]: Percent survivors at dose 600 umol/kg day. The class given is functional, Mus musculus. The essentials: as §2
Assay [26] in a line: Percent survivors at dose 300 umol/kg day. The class given is functional, Mus musculus. The essentials:
as §2

The test system of assay [27] is Cricetinae gen. sp. The assay is described as follows: Activity of compound the was expressed as ratio of active hamster tracheal organ cultures(TOC) to the total cultures at 10e-9 M concentration; 7/7. The class given is functional, Cricetulus griseus, Trachea. The gist of the method: as §1
The nature of assay [28]: Mortality range in days at dose 600 umol/kg day; 9-10. The class given is functional, Mus musculus. The essentials: as §2
The test system of assay [29] is Cricetinae gen. sp. The assay is described as follows: Activity of compound the was expressed as ratio of active hamster tracheal organ cultures(TOC) to the total cultures at 10e-10 M concentration; 12/14. The class given is functional, Cricetulus griseus, Trachea. The gist of the method:
as §1

The nature of assay [30]: Percent survivors at dose 200 umol/kg day. It counts as functional, Mus musculus. The gist of the method:
as §2

For assay [31], the target named is T1, Ornithine decarboxylase (Mus musculus). In words: TInhibition of the induction of ornithine decarboxylase in mouse epidermis by the tumor promoter 12-O-tetradecanoylphorbol-13-acetate (ODC) at dose 1.7 nmol.
The nature of assay [32]: Percent survivors at dose 100 umol/kg day. It counts as functional, Mus musculus. The gist of the method: as §2
For assay [33], the species on record is Mus musculus. The assay is described as follows: Percent decrease in average number of papillomas 170 at dose. The class given is functional. The gist of the method:
as §3

The species entered for assay [34] is Mus musculus. The assay is described as follows: Tested for relative activity in a 20-week anti-papilloma experiment in female CD-1 mice at dose 17 nmol. The class given is functional. The essentials:
as §3

The species named for assay [35] is Mus musculus. In words: Tested for relative activity in a 20-week anti-papilloma experiment in female CD-1 mice at dose 170 nmol. The class given is functional. The essentials: as §3

The structures appear in SMILES notation.

In the case of `C/C(=C\c1ccc(C(=O)O)cc1)c1ccc2c(c1)C1CCC2C1` (configuration not stated), the results for the Activity in [1], in assay [3] and in [5] were 8%, 57% and 3%, respectively. The inhibition in [2] is 33%; in [6], 69%. Besides, the ED50 in assay [4] turned out to be 6e-10.

In the case of `CCOC(=O)c1cccc(/C=C(C)/C=C/C2=C(C)CCCC2(C)C)c1`, the Activity in assay [7] is given as 1%; in assay [8], 2%. Moreover, the values for the inhibition in [9] and in assay [11] were 13% and 6%, respectively. Besides, the ED50 in [10] was more than 1e-08.

For the molecule `CCOC(=O)c1ccc([C@H]2CC2c2ccc3c(c2)C2CCC3C2)cc1` (some centres not stated), the figures for the Activity in [12], in [14] and in [15] were 3%, 1% and 29%, respectively. Further, the inhibition in assay [13] was determined as 0%; in [16], 4%. Also, the ED50 in [4] was more than 1e-08.

Turning to `CC1=C(/C=C/c2ccc3cc(C(=O)O)ccc3c2)C(C)(C)CCC1`, the Activity in assay [17] was found to be 6%; in assay [18], 92%; in [19], 7%; in [20], 1%. The ED50 in assay [4] is reported as 1e-10.

Regarding `C/C(=C\c1ccc(C(=O)O)cc1)c1ccc2c(c1)C(C)(C)CCS2`, the results for the Mortality range in assay [21] and in [28] were 15 days and 10 days, respectively. In addition, the “Survivors at day 15” value is reported as 100% in assay [22], 0% in assay [25], 80% in assay [26] and 100% in assay [32]. Besides, the Decrease in assay [23] is 93.4%; in assay [33], 93.6%. Besides, the inhibition amounted to 85% in [24] and 68% in [31]. Also, the “Survivors at day 8” value in [25], in assay [26], in [30] and in assay [32] was 100% each time. Also, the Activity in [27] stood at 100%; in [29], 12%; in assay [19], 7%; in assay [34] it was 53%; in assay [35], 38%. Besides, the ED50 in assay [4] was 5e-11.

As a reminder, the inhibition is the share of the control response that was lost under treatment. Read a low inhibition as little suppression.
